Tests used:
Format in all cases: functional
[1] = test system: Staphylococcus lugdunensis; assay: Antibacterial activity against coagulase-negative Staphylococcus lugdunensis 111A53 isolate assessed as bacterial counts at 10 times MIC after 24 hrs
Method in brief: (§1)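 CLSI time-kill in 50 ml Mueller-Hinton broth. Mean starting inoculum 5.6 log10 CFU/ml; vancomycin or teicoplanin at 10× MIC, with MIC from CLSI agar dilution. Counts taken just before and 6 and 24 h after antibiotic addition: samples diluted 10-fold to avoid carryover and plated in duplicate on prewarmed blood agar. Result given as Δlog CFU/ml; each strain run in duplicate.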

Staphylococcus [2] = assay: Antibacterial activity against coagulase-negative Staphylococcus assessed as bacterial counts at 10 times MIC after 24 hrs; method in brief: as §1
Staphylococcus [3] = assay: Antibacterial activity against coagulase-negative Staphylococcus assessed as bacterial counts at 10 times MIC after 6 hrs; method in brief: as §1
[4] = test system: Staphylococcus lugdunensis; assay: Antibacterial activity against coagulase-negative Staphylococcus lugdunensis ATCC 43809 assessed as bacterial counts at 10 times MIC after 24 hrs; method in brief: as §1
[5] = test system: Staphylococcus lugdunensis; assay: Reduction of teicoplanin-tolerant Staphylococcus lugdunensis 111A91 isolate assessed as bacterial counts at 5 times MIC after 6 hrs by time-kill curve method
Method in brief: (§2)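 CLSI time-kill in 50 ml Mueller-Hinton broth, mean starting inoculum 5.6 log10 CFU/ml. Vancomycin or teicoplanin at 5×, 10× or 20× the agar-dilution MIC. Viable counts taken before and 6 and 24 h after antibiotic addition; samples diluted 10-fold and plated in duplicate on prewarmed blood agar. Change reported as mean log CFU/ml.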

[6] = test system: Staphylococcus lugdunensis; assay: Reduction of vancomycin-tolerant Staphylococcus lugdunensis 111A53 isolate assessed as bacterial counts at 5 times MIC after 24 hrs by time-kill curve method; method in brief: as §2
[7] = test system: Staphylococcus lugdunensis; assay: Antibacterial activity against coagulase-negative Staphylococcus lugdunensis isolate assessed as bacterial counts at 10 times MIC after 24 hrs; method in brief: as §1
[8] = test system: Staphylococcus lugdunensis; assay: Reduction of teicoplanin-tolerant Staphylococcus lugdunensis 111A91 isolate assessed as bacterial counts at 10 times MIC after 6 hrs by time-kill curve method; method in brief: as §2
[9] = test system: Staphylococcus lugdunensis; assay: Reduction of vancomycin-tolerant Staphylococcus lugdunensis 111A53 isolate assessed as bacterial counts at 10 times MIC after 6 hrs by time-kill curve method; method in brief: as §2
[10] = test system: Staphylococcus lugdunensis; assay: Reduction of vancomycin-tolerant Staphylococcus lugdunensis 111A53 isolate assessed as bacterial counts at 5 times MIC after 6 hrs by time-kill curve method; method in brief: as §2
[11] = test system: Staphylococcus lugdunensis; assay: Antibacterial activity against coagulase-negative Staphylococcus lugdunensis ATCC 43809 assessed as bacterial counts at 10 times MIC after 6 hrs; method in brief: as §1
[12] = test system: Staphylococcus lugdunensis; assay: Antibacterial activity against coagulase-negative Staphylococcus lugdunensis ATCC 49576 assessed as bacterial counts at 10 times MIC after 6 hrs; method in brief: as §1
[13] = test system: Staphylococcus lugdunensis; assay: Antibacterial activity against coagulase-negative Staphylococcus lugdunensis 111A229 isolate assessed as bacterial counts at 10 times MIC after 6 hrs; method in brief: as §1
[14] = test system: Staphylococcus lugdunensis; assay: Antibacterial activity against coagulase-negative Staphylococcus lugdunensis 111A53 isolate assessed as bacterial counts at 10 times MIC after 6 hrs; method in brief: as §1
[15] = test system: Staphylococcus lugdunensis; assay: Antibacterial activity against coagulase-negative Staphylococcus lugdunensis isolate assessed as bacterial counts at 10 times MIC after 6 hrs; method in brief: as §1
[16] = test system: Staphylococcus lugdunensis; assay: Reduction of vancomycin-tolerant Staphylococcus lugdunensis 111A53 isolate assessed as bacterial counts at 20 times MIC after 24 hrs by time-kill curve method; method in brief: as §2
[17] = test system: Staphylococcus lugdunensis; assay: Ratio of MBC to MIC against vancomycin-tolerant Staphylococcus lugdunensis 111A53 isolate
Method in brief: (§3)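 MBC/MIC by CLSI broth method, starting inoculum between 10^5 and 10^6 CFU/ml in Mueller-Hinton broth. Vancomycin and teicoplanin tested; S. aureus ATCC 25923 quality control included in each assay. Three separate assays, each ratio reported individually.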

[18] = test system: Staphylococcus lugdunensis; assay: Antibacterial activity against coagulase-negative Staphylococcus lugdunensis 111A223 isolate assessed as bacterial counts at 10 times MIC after 24 hrs; method in brief: as §1
[19] = test system: Staphylococcus lugdunensis; assay: Reduction of teicoplanin-tolerant Staphylococcus lugdunensis 111A91 isolate assessed as bacterial counts at 5 times MIC after 24 hrs by time-kill curve method; method in brief: as §2
[20] = test system: Staphylococcus lugdunensis; assay: Reduction of vancomycin-tolerant Staphylococcus lugdunensis 111A53 isolate assessed as bacterial counts at 20 times MIC after 6 hrs by time-kill curve method; method in brief: as §2
[21] = test system: Staphylococcus lugdunensis; assay: Antibacterial activity against coagulase-negative Staphylococcus lugdunensis 111A91 isolate assessed as bacterial counts at 10 times MIC after 24 hrs; method in brief: as §1
[22] = test system: Staphylococcus lugdunensis; assay: Reduction of teicoplanin-tolerant Staphylococcus lugdunensis 111A91 isolate assessed as bacterial counts at 10 times MIC after 24 hrs by time-kill curve method; method in brief: as §2
[23] = test system: Staphylococcus lugdunensis; assay: Antibacterial activity against coagulase-negative Staphylococcus lugdunensis 111A91 isolate assessed as bacterial counts at 10 times MIC after 6 hrs; method in brief: as §1
[24] = test system: Staphylococcus lugdunensis; assay: Antibacterial activity against coagulase-negative Staphylococcus lugdunensis 111A223 isolate assessed as bacterial counts at 10 times MIC after 6 hrs; method in brief: as §1
[25] = test system: Staphylococcus lugdunensis; assay: Antibacterial activity against coagulase-negative Staphylococcus lugdunensis 111A229 isolate assessed as bacterial counts at 10 times MIC after 24 hrs; method in brief: as §1
[26] = test system: Staphylococcus lugdunensis; assay: Antibacterial activity against coagulase-negative Staphylococcus lugdunensis ATCC 49576 assessed as bacterial counts at 10 times MIC after 24 hrs; method in brief: as §1
[27] = test system: Staphylococcus lugdunensis; assay: Reduction of vancomycin-tolerant Staphylococcus lugdunensis 111A53 isolate assessed as bacterial counts at 10 times MIC after 24 hrs by time-kill curve method; method in brief: as §2
[28] = test system: Staphylococcus lugdunensis; assay: Ratio of MBC to MIC against teicoplanin-tolerant Staphylococcus lugdunensis 111A91 isolate; method in brief: as §3
[29] = test system: Staphylococcus lugdunensis; assay: Reduction of teicoplanin-tolerant Staphylococcus lugdunensis 111A91 isolate assessed as bacterial counts at 20 times MIC after 6 hrs by time-kill curve method; method in brief: as §2
[30] = test system: Staphylococcus lugdunensis; assay: Reduction of teicoplanin-tolerant Staphylococcus lugdunensis 111A91 isolate assessed as bacterial counts at 20 times MIC after 24 hrs by time-kill curve method; method in brief: as §2

CN[C@H](CC(C)C)C(=O)N[C@H]1C(=O)N[C@@H](CC(N)=O)C(=O)N[C@H]2C(=O)N[C@H]3C(=O)N[C@H](C(=O)N[C@H](C(=O)O)c4cc(O)cc(O)c4-c4cc3ccc4O)[C@H](O)c3ccc(c(Cl)c3)Oc3cc2cc(c3O[C@@H]2O[C@H](CO)[C@@H](O)[C@H](O)[C@H]2O[C@H]2C[C@](C)(N)[C@H](O)[C@H](C)O2)Oc2ccc(cc2Cl)[C@H]1O [VANCOMYCIN]
deltalog10CFU/ml [1]: -1.94 | deltalog10CFU/ml (Staphylococcus [2]): -4.8 | deltalog10CFU/ml (Staphylococcus [3]): -2.98 | deltalog10CFU/ml [4]: -2.18 | log10CFU/ml [5]: -1.16 | log10CFU/ml [6]: -1.72 | deltalog10CFU/ml [7]: -4.1 | log10CFU/ml [8]: -0.31 | log10CFU/ml [9]: -0.31 | log10CFU/ml [10]: -0.05 | deltalog10CFU/ml [11]: -0.21 | deltalog10CFU/ml [12]: -1.38 | deltalog10CFU/ml [13]: -2.24 | deltalog10CFU/ml [14]: -0.31 | deltalog10CFU/ml [15]: -1.17 | log10CFU/ml [16]: -1.74 | Ratio [17]: 8 | deltalog10CFU/ml [18]: -1.65 | log10CFU/ml [19]: -3.9 | log10CFU/ml [20]: -0.07 | deltalog10CFU/ml [21]: -3.53 | log10CFU/ml [22]: -3.53 | deltalog10CFU/ml [23]: -0.31 | deltalog10CFU/ml [24]: -0.67 | deltalog10CFU/ml [25]: -2.42 | deltalog10CFU/ml [26]: -3.91 | log10CFU/ml [27]: -1.94 | Ratio [28]: 64 | log10CFU/ml [29]: -0.56 | log10CFU/ml [30]: -2.83
